From ChEMBL document CHEMBL1287748, “Design, synthesis and in vitro antimalarial evaluation of triazole-linked chalcone and dienone hybrid compounds” (Bioorg Med Chem, 2010)

Experiments:
[1] = Inhibition of beta-hematin formation assessed as equivalents of drug relative to hematin; assay type: functional
How it was run: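 Colorimetric assay quantifying a compound's inhibition of the conversion of hematin to beta-hematin. IC50 is expressed in equivalents of compound relative to hematin.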

Plasmodium falciparum [2] = assay: Antimalarial activity against chloroquine-sensitive Plasmodium falciparum D10 after 48 hrs; assay type: functional, organism-based; details: D10, 48 h
How it was run: (§1)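 P. falciparum asexual culture in RPMI 1640 with glucose, HEPES, hypoxanthine, 5% Albumax, bicarbonate and gentamicin, sorbitol-synchronized at ring stage when needed. DMSO stocks serially diluted twofold in medium and added to parasitized erythrocytes at 2% hematocrit. Incubation 48 h at 37 °C under 3% O2/4% CO2/93% N2. pLDH read-out with Malstat plus NBT/PES at 620 nm. Runs in duplicate on two occasions; IC50 fitted from dose–response curves.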

Plasmodium falciparum [3] = assay: Antimalarial activity against chloroquine-resistant Plasmodium falciparum Dd2 after 48 hrs; assay type: functional, organism-based; details: Dd2, 48 h; how it was run: as §1
Plasmodium falciparum [4] = assay: Antimalarial activity against chloroquine-resistant Plasmodium falciparum W2 after 48 hrs by FACS analysis in presence of 10 % human serum; assay type: functional, organism-based; details: W2, 48 h
How it was run: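 W2 parasites grown in standard medium containing 10% human serum. Growth inhibition assay as in earlier published work, with parasite development scored by flow cytometry (FACS).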

Row | SMILES | IC50 [1] | IC50 (Plasmodium falciparum [2]) | IC50 (Plasmodium falciparum [3]) | IC50 (Plasmodium falciparum [4])
1 | CCN(CC)CCCC(C)Nc1ccnc2cc(Cl)ccc12 (stereo unspecified) [CHLOROQUINE] | 1.91 equiv |  |  | 
2 | C#CCOc1ccc(/C=C/C(=O)/C=C/c2ccc(Cl)cc2Cl)cc1OC |  | 9.2 µM | 9 µM | > 20 µM
3 | COc1cc(C(=O)/C=C/c2ccc(F)cc2F)ccc1OCc1cn([C@H]2C[C@H](n3cc(C)c(=O)[nH]c3=O)O[C@@H]2CO)nn1 |  | 3.9 µM | 4.8 µM | 7.1 µM
4 | COc1ccc(C(=O)/C=C/c2ccc(OCc3cn([C@H]4C[C@H](n5cc(C)c(=O)[nH]c5=O)O[C@@H]4CO)nn3)c(OC)c2)c(OC)c1 |  | 1.5 µM | 4.4 µM | 5.4 µM
5 | COc1cc(/C=C/C(=O)/C=C/c2ccc(OC)c(OC)c2OC)ccc1OCc1cn([C@H]2C[C@H](n3cc(C)c(=O)[nH]c3=O)O[C@@H]2CO)nn1 |  | 1.3 µM | 2.4 µM | 8.3 µM
6 | Cc1cn([C@H]2C[C@H](N=[N+]=[N-])[C@@H](CO)O2)c(=O)[nH]c1=O [ZIDOVUDINE] |  | > 20 µM | > 20 µM | > 20 µM
7 | COc1ccc(/C=C/C(=O)c2ccc(OCc3cn([C@H]4C[C@H](n5cc(C)c(=O)[nH]c5=O)O[C@@H]4CO)nn3)c(OC)c2)c(OC)c1 |  | 10.2 µM | 11.8 µM | 9 µM
8 | COc1cc(C(=O)/C=C/c2ccc(F)cc2)ccc1OCc1cn([C@H]2C[C@H](n3cc(C)c(=O)[nH]c3=O)O[C@@H]2CO)nn1 |  | 7.3 µM | 6.1 µM | 6.6 µM
9 | C#CCOc1ccc(C(=O)/C=C/c2ccc(OC)cc2OC)cc1OC |  | > 20 µM | 14.5 µM | 
10 | Clc1ccc2c(-n3cc(COc4ccccc4)nn3)ccnc2c1 |  | > 20 µM | > 20 µM | 
11 | COc1cc(C(=O)/C=C/c2ccc(Cl)cc2Cl)ccc1OCc1cn([C@H]2C[C@H](n3cc(C)c(=O)[nH]c3=O)O[C@@H]2CO)nn1 |  | 3.7 µM | 1.9 µM | 8.4 µM
12 | C#CCOc1ccc(/C=C/C(=O)/C=C/c2ccc(F)cc2)cc1OC |  | 9.8 µM | 6.5 µM | 21.5 µM
13 | C#CCOc1ccc(/C=C/C(=O)/C=C/c2ccc(OC)cc2OC)cc1OC |  | 5.4 µM | 4 µM | 18.9 µM
14 | C#CCOc1ccc(/C=C/C(C)=O)cc1OC |  | 9.7 µM | 7.5 µM | > 20 µM
15 | C#CCOc1ccc(/C=C/C(=O)c2ccc(OC)c(OC)c2OC)cc1OC |  |  | 2.8 µM | 
16 | COc1cc(C=O)ccc1OCc1cn(-c2ccnc3cc(Cl)ccc23)nn1 |  | > 20 µM | > 20 µM | 
17 | COc1cc(/C=C/C(=O)/C=C/c2ccc(Cl)cc2Cl)ccc1OCc1cn(-c2ccnc3cc(Cl)ccc23)nn1 |  | 19 µM | 16.8 µM | > 20 µM
18 | COc1ccc(C(=O)/C=C/c2ccc(OCc3cn(-c4ccnc5cc(Cl)ccc45)nn3)c(OC)c2)cc1 |  | 0.6 µM | 2.2 µM | 5 µM
19 | C#CCOc1ccc(C(=O)/C=C/c2ccc(Cl)cc2Cl)cc1OC |  | 3.3 µM | 2.8 µM | 5 µM
20 | COc1ccc(/C=C/C(=O)/C=C/c2ccc(OCc3cn(-c4ccnc5cc(Cl)ccc45)nn3)c(OC)c2)c(OC)c1 |  | 5.1 µM | 6.4 µM | > 20 µM
21 | COc1ccc(/C=C/C(=O)/C=C/c2ccc(OCc3cn([C@H]4C[C@H](n5cc(C)c(=O)[nH]c5=O)O[C@@H]4CO)nn3)c(OC)c2)c(OC)c1 |  | 1.3 µM | 1.2 µM | 14.5 µM
22 | COc1ccc(/C=C/C(=O)/C=C/c2ccc(OCc3cn([C@H]4C[C@H](n5cc(C)c(=O)[nH]c5=O)O[C@@H]4CO)nn3)c(OC)c2)cc1 |  | 2.8 µM | 1.5 µM | 18.2 µM
23 | COc1cc(/C=C/C(=O)c2ccc(OC)c(OC)c2OC)ccc1OCc1cn([C@H]2C[C@H](n3cc(C)c(=O)[nH]c3=O)O[C@@H]2CO)nn1 |  | 3.3 µM | 3.7 µM | 5.4 µM
24 | COc1cc(/C=C/C(C)=O)ccc1OCc1cn([C@H]2C[C@H](n3cc(C)c(=O)[nH]c3=O)O[C@@H]2CO)nn1 |  | 12 µM | 16.4 µM | 
25 | C#CCOc1ccc(/C=C/C(=O)/C=C/c2ccc(F)cc2F)cc1OC |  | 11.9 µM | 9.3 µM | > 20 µM

Row | SMILES | IC50 [1] | IC50 (Plasmodium falciparum [2]) | IC50 (Plasmodium falciparum [3]) | IC50 (Plasmodium falciparum [4])
26 | C#CCOc1ccc(C(=O)/C=C/c2ccc(F)cc2)cc1OC |  | 7.2 µM | 7.7 µM | > 20 µM
27 | COc1cc(/C=C/C(=O)c2ccc(OC)c(OC)c2OC)ccc1OCc1cn(-c2ccnc3cc(Cl)ccc23)nn1 | 0.2 equiv | 0.4 µM | 0.4 µM | 0.6 µM
28 | COc1cc(/C=C/C(=O)/C=C/c2ccc(Cl)cc2Cl)ccc1OCc1cn([C@H]2C[C@H](n3cc(C)c(=O)[nH]c3=O)O[C@@H]2CO)nn1 |  | 1.4 µM | 1.7 µM | 9.1 µM
29 | COc1ccc(C(=O)/C=C/c2ccc(OCc3cn(-c4ccnc5cc(Cl)ccc45)nn3)c(OC)c2)c(OC)c1 | 1.6 equiv | 0.04 µM | 0.07 µM | 0.09 µM
30 | COc1cc(C(=O)/C=C/c2ccc(F)cc2F)ccc1OCc1cn(-c2ccnc3cc(Cl)ccc23)nn1 | 1.6 equiv | 4.1 µM | 2.1 µM | 10.6 µM
31 | COc1cc(/C=C/C(=O)/C=C/c2ccc(F)cc2)ccc1OCc1cn([C@H]2C[C@H](n3cc(C)c(=O)[nH]c3=O)O[C@@H]2CO)nn1 |  | 1.7 µM | 2.6 µM | 
32 | COc1cc(/C=C/C(=O)/C=C/c2ccc(F)cc2F)ccc1OCc1cn([C@H]2C[C@H](n3cc(C)c(=O)[nH]c3=O)O[C@@H]2CO)nn1 |  | 1.4 µM | 1.7 µM | 12.4 µM
33 | C#CCOc1ccc(C(=O)/C=C/c2ccc(F)cc2F)cc1OC |  | > 20 µM | 5.2 µM | 9.4 µM
34 | COc1ccc(C(=O)/C=C/c2ccc(OCc3cn([C@H]4C[C@H](n5cc(C)c(=O)[nH]c5=O)O[C@@H]4CO)nn3)c(OC)c2)cc1 |  | 2.9 µM | 6.1 µM | 8 µM
35 | C#CCOc1ccc(/C=C/C(=O)c2ccc(OC)cc2OC)cc1OC | 0.5 equiv |  | 4.3 µM | 
36 | COc1cc(C(=O)/C=C/c2ccc(F)cc2)ccc1OCc1cn(-c2ccnc3cc(Cl)ccc23)nn1 | 4.8 equiv | 7.4 µM | 1.6 µM | 6.9 µM
37 | C#CCOc1ccc(/C=C/C(=O)c2ccc(OC)cc2)cc1OC |  |  | 13.5 µM | 
38 | COc1cc(/C=C/C(=O)/C=C/c2ccc(F)cc2)ccc1OCc1cn(-c2ccnc3cc(Cl)ccc23)nn1 |  | 9.4 µM | 9.3 µM | > 20 µM
39 | COc1ccc(/C=C/C(=O)c2ccc(OCc3cn(-c4ccnc5cc(Cl)ccc45)nn3)c(OC)c2)c(OC)c1 | Not Active | 5.2 µM | 11.7 µM | 6.6 µM
40 | C#CCOc1ccc(/C=C/C(=O)/C=C/c2ccc(OC)c(OC)c2OC)cc1OC |  | 0.9 µM | 1.4 µM | 9.2 µM
41 | COc1cc(/C=C/C(=O)/C=C/c2ccc(OC)c(OC)c2OC)ccc1OCc1cn(-c2ccnc3cc(Cl)ccc23)nn1 |  | 2.5 µM | 2.1 µM | 18.5 µM
42 | COc1cc(/C=C/C(C)=O)ccc1OCc1cn(-c2ccnc3cc(Cl)ccc23)nn1 |  | 0.8 µM | 0.7 µM | 
43 | C#CCOc1ccc(C(=O)/C=C/c2ccc(OC)c(OC)c2OC)cc1OC |  |  | 2.4 µM | 
44 | COc1cc(C(=O)/C=C/c2ccc(Cl)cc2Cl)ccc1OCc1cn(-c2ccnc3cc(Cl)ccc23)nn1 |  | 6 µM | 1.9 µM | 11.5 µM
45 | COc1cc(/C=C/C(=O)/C=C/c2ccc(F)cc2F)ccc1OCc1cn(-c2ccnc3cc(Cl)ccc23)nn1 |  | 10.2 µM | 6.5 µM | > 20 µM
46 | C#CCOc1ccc(/C=C/C(=O)/C=C/c2ccc(OC)cc2)cc1OC |  | 11.8 µM | 10.7 µM | > 20 µM
47 | COc1cc(C(=O)/C=C/c2ccc(OC)c(OC)c2OC)ccc1OCc1cn(-c2ccnc3cc(Cl)ccc23)nn1 | 4.1 equiv | 0.3 µM | 0.3 µM | 0.5 µM
48 | COc1ccc(/C=C/C(=O)/C=C/c2ccc(OCc3cn(-c4ccnc5cc(Cl)ccc45)nn3)c(OC)c2)cc1 |  | 3 µM | 2.1 µM | 5.3 µM
49 | [N-]=[N+]=Nc1ccnc2cc(Cl)ccc12 |  | > 20 µM | > 20 µM | > 20 µM
50 | COc1cc(C(=O)/C=C/c2ccc(OC)c(OC)c2OC)ccc1OCc1cn([C@H]2C[C@H](n3cc(C)c(=O)[nH]c3=O)O[C@@H]2CO)nn1 |  | 5.4 µM | 3.8 µM | 7.1 µM
